Assay results reported in ChEMBL document CHEMBL2331225, “Structure-based design, synthesis and evaluation of novel anthra[1,2-d]imidazole-6,11-dione derivatives as telomerase inhibitors and potential for cancer polypharmacology” (Eur J Med Chem, 2013).
Active and inactive are the calls of the source. The calls are words filed in the database; no cut-off is given here.

Columns and labels:
[1] = Cytotoxicity against human H1299 cells assessed as cell viability at 1 uM after 48 hrs by MTT assay; format: functional; settings: NCI-H1299, 48 h, read-out: Activity
In short: (§1)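 H1299 cells at about 2 × 10³ per well were grown 24 h at 37 °C in 5% CO₂. Compounds were dissolved in DMSO just before use and diluted into complete medium. After 48 h exposure, MTT was added for 4 h at 37 °C, then lysis buffer (20% SDS, 50% DMF) for 16 h at 37 °C. Absorbance was read at 550 nm.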

[2] = biological target: T1, Telomerase reverse transcriptase (Homo sapiens, UniProt O14746); assay: Inhibition of TERT transcriptional activity in human H1299 cells assessed SEAP activity at 10 uM incubated for 24 hrs by SEAP assay; format: cell-based; set-up: scale not given: the % may be the effect or the level left
T1 sequence (O14746 whole entry): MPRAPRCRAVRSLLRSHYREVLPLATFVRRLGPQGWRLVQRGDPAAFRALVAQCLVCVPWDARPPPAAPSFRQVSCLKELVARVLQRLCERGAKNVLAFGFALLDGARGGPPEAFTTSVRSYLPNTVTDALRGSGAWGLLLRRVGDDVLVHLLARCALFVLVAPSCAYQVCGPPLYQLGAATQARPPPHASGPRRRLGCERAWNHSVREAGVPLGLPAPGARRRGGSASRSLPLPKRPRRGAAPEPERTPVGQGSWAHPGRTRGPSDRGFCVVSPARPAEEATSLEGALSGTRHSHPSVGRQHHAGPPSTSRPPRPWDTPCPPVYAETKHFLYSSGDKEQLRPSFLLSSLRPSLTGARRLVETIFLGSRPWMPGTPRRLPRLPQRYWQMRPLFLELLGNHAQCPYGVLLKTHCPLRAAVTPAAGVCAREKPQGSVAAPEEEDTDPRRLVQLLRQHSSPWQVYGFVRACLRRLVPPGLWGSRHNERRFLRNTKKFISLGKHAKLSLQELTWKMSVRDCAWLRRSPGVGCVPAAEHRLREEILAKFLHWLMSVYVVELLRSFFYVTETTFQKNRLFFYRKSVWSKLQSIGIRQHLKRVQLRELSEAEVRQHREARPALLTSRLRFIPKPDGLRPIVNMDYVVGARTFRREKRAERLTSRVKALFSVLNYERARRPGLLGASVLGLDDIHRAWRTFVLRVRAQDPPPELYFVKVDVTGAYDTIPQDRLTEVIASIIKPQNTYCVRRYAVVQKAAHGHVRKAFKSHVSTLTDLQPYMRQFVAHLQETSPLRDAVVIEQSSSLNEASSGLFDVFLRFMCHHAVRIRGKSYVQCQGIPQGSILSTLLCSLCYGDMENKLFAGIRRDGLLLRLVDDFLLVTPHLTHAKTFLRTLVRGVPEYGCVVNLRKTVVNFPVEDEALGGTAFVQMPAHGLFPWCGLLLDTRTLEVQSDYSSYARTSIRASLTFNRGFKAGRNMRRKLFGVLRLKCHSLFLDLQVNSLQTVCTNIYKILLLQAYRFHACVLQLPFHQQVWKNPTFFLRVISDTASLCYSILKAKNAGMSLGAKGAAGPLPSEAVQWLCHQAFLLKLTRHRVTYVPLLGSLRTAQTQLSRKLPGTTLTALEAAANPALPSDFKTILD
In short: (§2)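 H1299 stable clones carry the hTERT promoter (−3338 to +1 bp) upstream of SEAP, introduced by electroporation and selected with G418. About 2 × 10³ cells per well were grown 24 h at 37 °C, given fresh medium, then drug for 24 h. Collected media were heated at 65 °C for 10 min, mixed with equal SEAP buffer (2 M diethanolamine, 1 mM MgCl₂, 20 mM L-homoarginine) and p-nitrophenyl phosphate at 12 mM final.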

[3] = biological target: T1, Telomerase reverse transcriptase; assay: Inhibition of TERT transcriptional activity in human H1299 cells assessed SEAP activity at 1 uM incubated for 24 hrs by SEAP assay; format: cell-based; set-up: scale not given: the % may be the effect or the level left; in short: as §2
[4] = biological target: T1, Telomerase reverse transcriptase; assay: Inhibition of TERT transcriptional activity in human H1299 cells assessed SEAP activity at 100 uM incubated for 24 hrs by SEAP assay; format: cell-based; set-up: scale not given: the % may be the effect or the level left; in short: as §2
[5] = Cytotoxicity against human H1299 cells assessed as cell viability at 10 uM after 48 hrs by MTT assay; format: functional; settings: NCI-H1299, 48 h, read-out: Activity; in short: as §1
[6] = Cytotoxicity against human H1299 cells assessed as cell viability at 100 uM after 48 hrs by MTT assay; format: functional; settings: NCI-H1299, 48 h, read-out: Activity; in short: as §1
[7] = tested on: PC-3; assay: Growth inhibition of human PC3 cells after 48 hrs by SRB assay; format: functional, cell-based; settings: PC-3, 48 h
In short: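 PC-3 cells were seeded in medium with 5% FBS; after 24 h a plate was fixed with 10% TCA as T₀. Vehicle (0.1% DMSO) or compound was given for 48 h, then cells were TCA-fixed, stained with 0.4% SRB in 1% acetic acid, solubilized in 10 mM Trizma base and read at 515 nm. IC₅₀ is the concentration halving the protein increase seen in controls.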

[8] = biological target: T1, Telomerase reverse transcriptase; assay: Inhibition of TERT activity in human H1299 cells homogenates incubated for 5 mins at 100 uM by TRAP assay; format: cell-free
In short: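 Telomerase-active extracts were prepared from H1299 cells, and lysate protein was measured against BSA standards. Compounds were tested in the TRAP assay, with RNase A-treated extracts as negative controls.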

Activity [2] [%]	Activity [3] [%]	Activity [4] [%]	IC50 [7] [µM]	TERT inhibition (active/not active) [8]	Structure (SMILES)	viability at 1 µM [1] [%]	viability at 10 µM [5] [%]	viability at 100 µM [6] [%]
66	107	4	10.5	inactive	O=C1c2ccccc2C(=O)c2c1ccc1nc(CN3CCCCCC3)[nH]c21	104	85	0
97	102	26	12.4	inactive	O=C1c2ccccc2C(=O)c2c1ccc1nc(CN3CCOCC3)[nH]c21	90	71	13
97	102	26	> 30	inactive	CC1CCN(Cc2nc3ccc4c(c3[nH]2)C(=O)c2ccccc2C4=O)CC1	114	110	32
39	97	0	7.5	inactive	CCN(C)Cc1nc2ccc3c(c2[nH]1)C(=O)c1ccccc1C3=O	99	65	0
96	97	14	21.6	inactive	O=C1c2ccccc2C(=O)c2c1ccc1nc(CN3CCC4(CC3)OCCO4)[nH]c21	103	79	15
77	115	5	6.7	inactive	O=C1c2ccccc2C(=O)c2c1ccc1nc(CN3CCSCC3)[nH]c21	92	77	1
45	84	0	8.8	inactive	CN(C)Cc1nc2ccc3c(c2[nH]1)C(=O)c1ccccc1C3=O	99	64	0
17	87	0	12.8	inactive	C=CCN1CCN(Cc2nc3ccc4c(c3[nH]2)C(=O)c2ccccc2C4=O)CC1	86	45	0
86	106	12	12.1	inactive	O=C1c2ccccc2C(=O)c2c1ccc1nc(CN3CCSC3)[nH]c21	89	76	5
30	105	3	15.3	inactive	COc1cccc(N2CCN(Cc3nc4ccc5c(c4[nH]3)C(=O)c3ccccc3C5=O)CC2)c1	81	58	24
63	88	1	> 30	inactive	O=C1c2ccccc2C(=O)c2c1ccc1nc(CCN3CCN(c4ccccn4)CC3)[nH]c21	98	93	57
92	111	19	27.9	inactive	O=C1c2ccccc2C(=O)c2c1ccc1nc(CN3CCN(c4ncccn4)CC3)[nH]c21	85	74	28

Continued, compound first:

Structure (SMILES)	Activity [2] [%]	Activity [3] [%]	Activity [4] [%]	IC50 [7] [µM]	TERT inhibition (active/not active) [8]	viability at 1 µM [1] [%]	viability at 10 µM [5] [%]	viability at 100 µM [6] [%]
N#Cc1ccccc1N1CCN(Cc2nc3ccc4c(c3[nH]2)C(=O)c2ccccc2C4=O)CC1	57	106	6	29	inactive	78	62	22
CN(Cc1nc2ccc3c(c2[nH]1)C(=O)c1ccccc1C3=O)Cc1c2ccccc2cc2ccccc12	77	102	12	> 30	inactive	98	84	42
Nc1ccc2c(c1N)C(=O)c1ccccc1C2=O	–	99	18	–	inactive	105	95	39
O=C1c2ccccc2C(=O)c2c1ccc1nc(CNCc3ccc4c(c3)OCO4)[nH]c21	75	75	1	22.5	inactive	109	103	14
O=C(CCCl)Nc1ccc2c(c1NC(=O)CCCl)C(=O)c1ccccc1C2=O	13	87	0	> 30	inactive	94	34	6
O=C1c2ccccc2C(=O)c2c1ccc1nc(CN(Cc3ccccn3)Cc3ccccn3)[nH]c21	0	86	0	6.4	inactive	101	13	0
O=C1c2ccccc2C(=O)c2c1ccc1nc(CNCc3cccc(C(F)(F)F)c3)[nH]c21	89	87	4	> 30	inactive	114	110	32
COc1cccc(CN(C)Cc2nc3ccc4c(c3[nH]2)C(=O)c2ccccc2C4=O)c1	78	105	0	18.7	inactive	97	98	9
O=C1c2ccccc2C(=O)c2c1ccc1nc(CCCl)[nH]c21	83	95	8	5.2	inactive	91	86	40
O=C1c2ccccc2C(=O)c2c1ccc1nc(CNCc3ccc(C(F)(F)F)cc3)[nH]c21	8	52	2	7.6	inactive	74	11	0
O=C1c2ccccc2C(=O)c2c1ccc1nc(CNCc3ccccc3C(F)(F)F)[nH]c21	81	87	0	> 30	inactive	99	96	6
